From ChEMBL document CHEMBL1926507, “Discovery of a new class of bicyclic substituted hydroxyphenylmethanones as 17β-hydroxysteroid dehydrogenase type 2 (17β-HSD2) inhibitors for the treatment of osteoporosis” (Eur J Med Chem, 2012)
pIC50: −log10 of the molar value.

Legend:
[1] = target: T1, 17-beta-hydroxysteroid dehydrogenase type 1 (Homo sapiens) (UniProt P14061); assay: Inhibition of human cytosolic 17beta-HSD1 using [2,4,6,7-3H]E1 as substrate at 1 uM after 10 mins by radioflow detector
T1 sequence (whole entry): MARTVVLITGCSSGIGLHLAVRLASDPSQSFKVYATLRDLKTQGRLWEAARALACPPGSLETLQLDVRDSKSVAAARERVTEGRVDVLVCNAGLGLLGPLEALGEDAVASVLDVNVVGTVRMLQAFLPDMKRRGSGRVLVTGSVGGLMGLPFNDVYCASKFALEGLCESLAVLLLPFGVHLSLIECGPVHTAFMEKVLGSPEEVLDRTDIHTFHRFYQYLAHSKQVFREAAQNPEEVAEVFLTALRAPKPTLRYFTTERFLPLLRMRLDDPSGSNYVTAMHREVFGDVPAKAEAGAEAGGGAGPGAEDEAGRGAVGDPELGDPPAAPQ
In short: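 Cytosolic fraction from human placenta incubated with NADH (500 µM), test compound and unlabeled plus [2,4,6,7-3H]-E1 (final 500 nM) for 10 min at 37 °C. Phosphate buffer 50 mM with 20% glycerol and 1 mM EDTA. Inhibitor stocks made in DMSO. Reaction stopped with HgCl2 and extracted with ether. Substrate and product separated by HPLC with radioflow detection. Values are the mean of three determinations.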

[2] = target: T2, 17-beta-hydroxysteroid dehydrogenase type 2 (Homo sapiens) (UniProt P37059); assay: Inhibition of human microsomal 17beta-HSD2 using [2,4,6,7-3H]E2 as substrate at 1 uM after 20 mins by radioflow detector
T2 sequence (whole entry): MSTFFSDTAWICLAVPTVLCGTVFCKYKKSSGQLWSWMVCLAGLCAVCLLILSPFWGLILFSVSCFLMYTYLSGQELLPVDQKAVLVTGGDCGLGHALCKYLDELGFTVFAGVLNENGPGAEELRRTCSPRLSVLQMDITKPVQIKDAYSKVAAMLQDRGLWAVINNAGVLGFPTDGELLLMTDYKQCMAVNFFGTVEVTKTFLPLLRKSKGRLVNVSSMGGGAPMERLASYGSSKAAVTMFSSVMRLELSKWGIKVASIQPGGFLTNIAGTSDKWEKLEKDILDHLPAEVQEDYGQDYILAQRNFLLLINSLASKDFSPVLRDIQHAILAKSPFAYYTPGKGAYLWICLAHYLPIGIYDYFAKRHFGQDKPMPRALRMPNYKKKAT
In short: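 Microsomal fraction from human placenta incubated at 37 °C for 20 min with NAD+ (1500 µM), inhibitor and unlabeled plus [2,4,6,7-3H]-E2 (final 500 nM). Phosphate buffer 50 mM with 20% glycerol and 1 mM EDTA. Inhibitor stocks made in DMSO. Reaction stopped with HgCl2 and extracted with ether. E2 and E1 separated by HPLC with radioflow detection. Values are the mean of three determinations.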

[3] = target: T3, 17-beta-hydroxysteroid dehydrogenase type 1 (Homo sapiens, UniProt P14061); assay: Inhibition of human cytosolic 17beta-HSD1 in cell-free system using [2,4,6,7-3H]E1 as substrate after 10 mins by radioflow detector
T3 sequence (P14061 whole entry): T1 sequence (whole entry)

Homo sapiens = species on record: Homo sapiens; assay: Selectivity ratio of IC50 for human cytosolic 17beta-HSD1 to IC50 for human microsomal 17beta-HSD2
In short: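 Ratio calculated as IC50(17β-HSD1)/IC50(17β-HSD2). 17β-HSD1 was measured in placental cytosol with [3H]-E1 + E1 (500 nM) and NADH (0.5 mM). 17β-HSD2 was measured in placental microsomes with [3H]-E2 + E2 (500 nM) and NAD+ (1.5 mM). Each IC50 is the mean of three determinations.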

[4] = target: T4, 17-beta-hydroxysteroid dehydrogenase type 2 (Homo sapiens, UniProt P37059); assay: Inhibition of human microsomal 17beta-HSD2 in cell-free system using [2,4,6,7-3H]E2 as substrate after 20 mins by radioflow detector
T4 sequence (P37059 whole entry): T2 sequence (whole entry)

[5] = target: T5, Estrogen receptor (Homo sapiens) (UniProt P03372); assay: Displacement of [3H]E2 from human recombinant ERalpha after 1 hr by liquid scintillation counting relative to estradiol
T5 sequence (whole entry): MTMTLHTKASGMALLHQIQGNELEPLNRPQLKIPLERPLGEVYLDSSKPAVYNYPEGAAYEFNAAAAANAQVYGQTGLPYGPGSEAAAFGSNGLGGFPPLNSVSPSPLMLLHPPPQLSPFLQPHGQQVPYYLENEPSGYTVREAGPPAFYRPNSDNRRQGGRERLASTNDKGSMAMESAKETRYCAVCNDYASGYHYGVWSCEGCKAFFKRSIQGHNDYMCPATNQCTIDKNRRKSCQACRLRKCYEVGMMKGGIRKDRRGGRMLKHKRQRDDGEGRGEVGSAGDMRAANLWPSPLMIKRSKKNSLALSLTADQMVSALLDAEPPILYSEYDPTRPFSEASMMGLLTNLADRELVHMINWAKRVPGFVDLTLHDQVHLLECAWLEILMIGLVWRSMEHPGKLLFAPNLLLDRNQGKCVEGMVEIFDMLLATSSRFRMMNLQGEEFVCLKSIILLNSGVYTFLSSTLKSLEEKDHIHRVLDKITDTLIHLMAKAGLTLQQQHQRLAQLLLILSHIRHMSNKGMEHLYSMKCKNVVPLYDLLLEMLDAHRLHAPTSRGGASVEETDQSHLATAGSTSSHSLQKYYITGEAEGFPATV
In short: (§1)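 Recombinant human ERα or ERβ (0.25 pmol) incubated with [3H]-E2 (10 nM) and test compound for 1 h at room temperature, DMSO 5% final. Non-specific binding defined with diethylstilbestrol. Receptor-ligand complexes captured on hydroxyapatite, washed, resuspended in ethanol, and counted by liquid scintillation. IC50 for [3H]-E2 displacement taken from sigmoidal curves. RBA = IC50(E2)/IC50(compound) × 100, with unlabeled E2 as reference.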

[6] = target: Estrogen receptor beta (Homo sapiens) (UniProt Q92731); assay: Displacement of [3H]E2 from human recombinant ERbeta after 1 hr by liquid scintillation counting relative to estradiol; in short: as §1
Chain of Estrogen receptor beta (Homo sapiens) (Q92731 whole entry): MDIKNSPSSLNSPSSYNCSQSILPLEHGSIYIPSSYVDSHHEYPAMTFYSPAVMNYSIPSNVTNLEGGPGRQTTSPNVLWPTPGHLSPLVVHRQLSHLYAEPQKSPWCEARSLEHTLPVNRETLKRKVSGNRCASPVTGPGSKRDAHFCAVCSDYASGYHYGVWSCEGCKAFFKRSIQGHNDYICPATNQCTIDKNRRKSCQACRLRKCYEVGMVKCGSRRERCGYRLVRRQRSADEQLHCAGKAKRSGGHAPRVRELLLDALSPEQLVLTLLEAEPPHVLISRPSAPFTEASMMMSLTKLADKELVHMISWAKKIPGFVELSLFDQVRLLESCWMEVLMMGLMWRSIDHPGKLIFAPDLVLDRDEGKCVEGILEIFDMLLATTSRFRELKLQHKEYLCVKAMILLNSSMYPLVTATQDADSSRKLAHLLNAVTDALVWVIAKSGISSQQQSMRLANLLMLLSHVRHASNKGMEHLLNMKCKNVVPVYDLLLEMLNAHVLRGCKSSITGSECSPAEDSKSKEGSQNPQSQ

inhibition [1] [%] | inhibition [2] [%] | pIC50 [3] | Ratio IC50 (Homo sapiens) | pIC50 [4] | RBA [5] [%] | RBA [6] [%] | SMILES
< 10 | 84 | – | – | – | – | – | Cc1cc(-c2cccc(C(=O)c3cccc(O)c3)n2)ccc1O
< 10 | 18 | – | – | – | – | – | Cc1cc(O)ccc1-c1cccc(C(=O)c2cccc(O)c2)n1
50 | 87 | 5.99 | 7 | 6.82 | – | – | O=C(c1ccc(F)c(O)c1)c1ccc(-c2ccc(O)c(Cl)c2)cn1
24 | 73 | 5.26 | 21 | 6.59 | < 0.1 | < 0.1 | Cc1cc(-c2ccc(C(=O)c3cccc(O)c3)nc2)ccc1O
< 10 | 28 | – | – | – | – | – | Cc1cc(-c2cccc(C(=O)c3ccc(C)c(O)c3)n2)ccc1O
< 10 | < 10 | – | – | – | – | – | O=C(c1cccc(O)c1)c1cccc(-c2ccccc2O)n1
< 10 | 16 | – | – | – | – | – | O=C(c1cccc(O)c1)c1cccc(-c2ccc(O)cc2)n1
< 10 | 55 | 4.22 | 81 | 6.12 | – | – | O=C(c1cccc(O)c1)c1cccc(-c2ccc(O)c(Cl)c2)n1
47 | 84 | 5.90 | 13 | 7.00 | < 0.1 | < 0.1 | Cc1cc(-c2ccc(C(=O)c3ccc(F)c(O)c3)nc2)ccc1O
43 | 80 | 5.75 | 11 | 6.75 | – | – | O=C(c1ccc(-c2ccc(O)cc2Cl)cc1)c1cccc(O)c1
26 | 68 | 5.61 | 5 | 6.28 | – | – | O=C(c1ccc(-c2ccc(O)c(F)c2)cc1)c1cccc(O)c1
66 | 92 | 6.24 | 4 | 6.82 | < 0.1 | < 0.1 | O=C(c1ccc(-c2ccc(O)c(Cl)c2)cc1)c1cccc(O)c1
64 | 56 | – | – | – | – | – | O=C(c1cccc(O)c1)c1cccc(-c2ccc(O)cc2F)n1
58 | 90 | 6.38 | 3 | 6.88 | < 0.1 | < 0.1 | Cc1cc(-c2ccc(C(=O)c3cccc(O)c3)cc2)ccc1O
50 | 77 | 6.32 | 1 | 6.42 | – | – | Cc1cc(-c2cccc(C(=O)c3cccc(O)c3)c2)ccc1O
95 | 100 | 7.28 | 2 | 7.62 | < 0.1 | < 0.1 | O=C(c1ccc(-c2ccc(O)c(Cl)c2)cc1)c1ccc(F)c(O)c1
< 10 | < 10 | – | – | – | – | – | O=C(c1cccc(O)c1)c1cccc(-c2cccc(O)c2)n1
58 | 84 | 6.25 | 3 | 6.66 | – | – | Cc1cc(-c2ccc(C(=O)c3cccc(O)c3)cn2)ccc1O
< 10 | 57 | – | – | – | – | – | Cc1cc(-c2cccc(C(=O)c3cc(O)cc(F)c3)n2)ccc1O
– | – | – | 0.02 | – | – | – | Cc1cc(-c2ccc(C(=O)c3cccc(O)c3)s2)ccc1O
< 10 | 62 | 4.65 | 30 | 6.12 | – | – | Cc1cc(-c2cccc(C(=O)c3ccc(F)c(O)c3)n2)ccc1O
47 | 40 | – | – | – | – | – | O=C(c1cccc(O)c1)c1cccc(-c2ccc(O)c(F)c2)n1
16 | 11 | – | – | – | – | – | Cc1cc(-c2ccc(C(=O)c3ccc(F)c(F)c3)cc2)ccc1O
79 | 98 | 6.54 | 9 | 7.47 | < 0.1 | < 0.1 | Cc1cc(-c2ccc(C(=O)c3ccc(F)c(O)c3)cc2)ccc1O
84 | 100 | 6.80 | 5 | 7.51 | < 0.1 | < 0.1 | Cc1cc(-c2ccc(C(=O)c3cc(O)cc(F)c3)cc2)ccc1O
